PostGolgi ctrl – inhibits growth of the yeast control strain; efflux-deficient yeast background strain, growth absorbance A615, 16 h; inhibition, % at 10 µM; 5% of 98,000 active; AID 738
PostGolgi yeast – growth inhibition of a yeast mutant, post-Golgi transport screen. post-Golgi transport phenotypic cell assay. inhibition, % at 10 µM. 0.9% of 98,000 active;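 also: yeast cells grown in 1536-well plates; yeast grown about 18 h at 30C before absorbance read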
hDAT+cocaine – changed human dopamine transporter uptake under cocaine IC80 | Q01959 | LLC-PK1 hDAT cells, [14C]-dopamine uptake with cocaine IC80; actives deviate in either direction | B-score at 10 µM | 1.3% of 110,000 active;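 active = Z score or B-score, a plate-position-corrected score, falls beyond the plate's 99.7% confidence bounds, in either direction; inactive = both scores lie inside the 99.7% bounds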;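 also: scored against the spread of the other compound wells on the same plate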
Target sequence (Q01959 whole entry, looked up): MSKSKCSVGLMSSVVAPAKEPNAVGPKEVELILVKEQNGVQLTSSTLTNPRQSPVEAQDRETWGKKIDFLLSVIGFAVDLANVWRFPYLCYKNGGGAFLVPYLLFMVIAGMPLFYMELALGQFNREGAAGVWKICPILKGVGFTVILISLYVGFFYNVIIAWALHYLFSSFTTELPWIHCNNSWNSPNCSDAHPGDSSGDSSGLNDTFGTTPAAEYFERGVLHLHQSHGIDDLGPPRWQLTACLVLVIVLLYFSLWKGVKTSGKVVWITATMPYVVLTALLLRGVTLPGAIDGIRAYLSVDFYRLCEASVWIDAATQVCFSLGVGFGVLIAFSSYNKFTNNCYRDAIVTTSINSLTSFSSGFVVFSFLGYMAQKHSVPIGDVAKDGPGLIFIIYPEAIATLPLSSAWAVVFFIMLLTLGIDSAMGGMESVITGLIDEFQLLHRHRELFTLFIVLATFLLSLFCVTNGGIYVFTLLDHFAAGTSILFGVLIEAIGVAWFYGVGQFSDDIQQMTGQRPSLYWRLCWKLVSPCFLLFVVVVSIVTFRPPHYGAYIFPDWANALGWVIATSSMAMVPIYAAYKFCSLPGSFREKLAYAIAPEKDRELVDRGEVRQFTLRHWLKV
D1 mod – D1 dopamine receptor (human) allosteric modulation | P21728 | HEK293 D1, CRE-luciferase, dopamine EC30 potentiation; actives deviate in either direction | B-score at 10 µM | 5.9% of 58,000 active | AID 641;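 active = luminescence count or its row- and column-corrected plate score outside the 99.7% band of the plate's sample wells, on either side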
tolC growth inh – E. coli tolC mutant growth inhibition. E. coli BW25113 tolC mutant growth, OD615. growth inhibition, % at 10 µM (by protocol). 2.2% of 65,000 active. AID 573;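 active = growth inhibition at or above a cutoff equal to the mean over every tested compound plus 3 SD, cut at about 60% in these data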;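 also: growth measured after 20 h incubation at 37 °C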
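Doses: one dose of 10 µM final / Material: E. coli BW25113 ΔtolC::kan, tolC deletion mutant strain / Buffer or medium: LB with kanamycin 50 µg/mL / Evaluation: percent growth inhibition / Detection: optical density read at 615 nm / Incubation: 37 °C, 20 h exposure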
Ecoli WT expand – E. coli BW25113 growth inhibition, expanded screen; OD600 absorbance; 0.15% of 98,000 active; AID 710; growth inhibition, % at 100 µM;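 active = growth inhibition above about 50% at one test dose, limit read from the data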;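 also: growth measured after 20 h incubation at 37 °C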
Active calls of the source: *; . = not tested or not shown. The list is not random: actives were taken first. Their share in the collection is about 9.3%. Rule as the data show it, unless noted: active = inhibition above about 30%; inactive = the rest.

SMILES | PostGolgi ctrl | PostGolgi yeast | hDAT+cocaine | D1 mod | tolC growth inh | Ecoli WT expand
CCCSc1nc(N)nc(-c2cccs2)c1C#N | 23 | 10 | 0.45 | . | . | 9
CCCN1CCC(=O)N([C@H](CSc2ccc(OC)cc2)Cc2ccccc2)CC1 | . | . | 2.5* | . | . | .
Cc1c(C(=O)NCc2cccnc2)sc2nc(-c3ccc(F)cc3)cn12 | 0 | -6 | 1 | -5.8* | 25 | -7
NC1=NC2(CCCCC2)N(c2cccc(Cl)c2)C(N)=N1 | -1 | -2 | -0.62 | . | . | 8
CC1CCCN(C(=O)C2CCN(S(=O)(=O)c3cccc4cccnc34)CC2)C1 (stereo not drawn) | 8 | 10 | 0.67 | . | -2 | 7
CCn1c(=O)cc(SCC(=O)NCc2ccccn2)c2ccccc21 | -4 | 3 | 0.11 | 0.37 | 3 | -1
Cc1cc(C(=O)CSc2nn(-c3ccccc3)c(=S)s2)c(C)n1Cc1ccco1 | 12 | 0 | -0.19 | -4.7* | 7 | -18
O=C(NC(=O)c1cccc(OC(F)(F)C(F)F)c1)OC1CCS(=O)(=O)C1 (stereo not drawn) | 0 | 2 | -0.42 | -0.65 | -15 | 6
CCNc1nc(NC(C)C)nc(N(C#N)C(C)C(=O)N(C)C)n1 (stereo not drawn) | 8 | -12 | 0.023 | . | 4 | 9
O=C(CN(Cc1ccc2c(c1)OCO2)C(=O)CSc1nc2ccccc2o1)NC1CCCCC1 | 4 | 5 | -0.83 | -0.022 | 100* | 2
CC(C)(C)[C@H]1C=C(C(=O)NCc2ccccc2)O[C@@H](OCCCCO)C1 | . | . | 0.4 | . | . | .
CCOc1ccc(NCc2nnc(SCc3ccccc3Cl)n2-c2ccccc2)cc1 | 9 | 6 | -12* | . | . | -20
O=C(CSc1ccccn1)Nc1nc2ccc(Br)cc2s1 | 22 | 13 | 1.1 | . | . | -3
COc1ccc2nc(NC(=O)c3cccc(OCc4c(C)noc4C)c3)sc2c1 | 33* | 18 | . | -3.4 | 45 | -7
COc1cccc2sc(Nc3nc(-c4ccccn4)cs3)nc12 | 87* | 98* | 1.7 | -1.8 | 98* | -1
COc1ccc(C(=O)/C=C(\C)Nc2ccc(NC(C)=O)cc2)cc1 | -3 | -2 | -0.31 | . | . | 5
COc1ccc(NC(=O)CSc2nc3c(c(=O)n2-c2ccc(C)cc2)SCC3)c(OC)c1 | . | . | . | 0.011 | 19 | .
CCOCCCNC(=O)CCCOc1ccccc1 | 10 | 11 | -2 | -0.13 | -2 | 6
CCN(CC)C(=O)CSc1nc(-c2ccc(C)cc2)nc2c1COC(C)(C)C2 | 36* | 5 | 0.46 | . | . | 0
Cc1oc(CC(C)C)cc1C(=O)Nc1cccc2ccccc12 | 15 | -3 | -6.9* | . | . | -17
CCOC(=O)C(CC)(CC)C(=O)/C=C/c1cccc(Br)c1 | . | . | -0.21 | . | . | .
O=S(=O)(Nc1ccc(S(=O)(=O)N2CCCCC2)cc1)c1ccc(Br)s1 | 12 | -2 | -2.1 | -0.89 | 84* | 0
COC(=O)c1ccc(N2CCN(CC(=O)c3ccc(-c4ccccc4)cc3)CC2)c([N+](=O)[O-])c1 | 6 | 7 | . | . | . | -9
CCOc1cccc(Nc2cc3n(c(=O)n2)CCc2cc(OC)c(OC)cc2-3)c1 | 12 | -6 | 0.98 | . | . | -8
Cc1cc(C)c(Cc2c(C)nc3c(C(=O)NCc4ccco4)cnn3c2C)c(C)c1 | 44* | 12 | 0.42 | . | . | -7
SMILES | PostGolgi ctrl | PostGolgi yeast | hDAT+cocaine | D1 mod | tolC growth inh | Ecoli WT expand
CCC(=O)Nc1cccc(NC(=O)c2cccc([N+](=O)[O-])c2)c1 | 12 | -3 | -0.097 | . | . | -1
COC(=O)c1cc2oc(C)cc2n1CC(=O)N(C)c1ccccc1 | 22 | -3 | -0.49 | 0.42 | 3 | 4
CCCCNC(=O)c1ccc2c(c1)N(CC)C(=O)c1ccccc1S2(=O)=O | 5 | 9 | -0.33 | -0.41 | -2 | 6
C=CCSC1=C(C#N)C(c2ccc(C(C)C)cc2)CC(=O)N1 (stereo not drawn) | 38* | -2 | 1.3 | 0.75 | 37 | 9
CC(=O)c1cccc(NC(=O)C2CCN(S(=O)(=O)c3ccccc3)CC2)c1 | 34* | -4 | 0.86 | . | . | 3
COc1ccc(OC)c(-n2c(SCC(=O)N3CCc4ccccc43)nc3c(c2=O)SCC3)c1 | 41* | 9 | 3.2* | 0.13 | 2 | -15
O=C1c2ccccc2S(=O)(=O)N1CCOc1ccc(F)cc1 | -2 | 0 | 0.16 | -0.18 | 13 | 0
CC(C)=CC(O)C/C(C)=C/COc1ccc2ccc(=O)oc2c1 (stereo not drawn) | . | . | 0.63 | . | . | .
CC(=O)c1ccc(NC(=S)N2C(C)CCCC2C)cc1 (stereo not drawn) | -5 | 0 | 0.026 | . | . | 17
O=C(/C=C/c1ccccc1)CC(O)(c1ccccc1)C(F)(F)F (stereo not drawn) | 70* | 6 | 0.63 | . | . | 8
CCCC(=O)CN1C(=O)C2(OCCO2)c2ccccc21 | 7 | -3 | -1.9 | 0.4 | -16 | -2
Clc1ccc(-c2nc3cnccn3c2NC2CCCC2)cc1 | 31* | 22 | 0.17 | . | . | 7
O=S(=O)(c1ccccc1Cl)N1CCC(O)(c2ccc3c(c2)OCO3)CC1 | 13 | -4 | 2.1 | 0.31 | 17 | -3
CC(C)COc1ccc(-c2nnc(-c3ccco3)o2)cc1 | 13 | 1 | 0.57 | -5.5* | 61* | -17
O=S(=O)(NC1CC2CCC1C2)c1ccc2c(c1)OCCO2 (stereo not drawn) | 55* | 1 | -0.47 | 1.4 | 19 | 2
CCOC(=O)C1=C(N2CCCCC2)c2cc3c(n2C1=O)CCCC3 | 33* | 2 | 2.2 | 1.6 | 32 | 14
c1ccc2c(c1)ncn2CCCOc1ccc2c(c1)CCC2 | 34* | -1 | 2.2 | . | . | 10
C=CCn1c(SCc2c(C)noc2C)nnc1C1COc2ccccc2O1 (stereo not drawn) | 19 | -1 | 0.59 | 0.64 | 34 | -13
COc1ccc2c(c1)-c1c(sn(-c3ccc(OC)c(OC)c3)c1=S)C(C)(C)N2 | 38* | -7 | -0.43 | . | . | -35
C=CCSc1nccc(-c2nn(-c3ccc(C)cc3)ccc2=O)n1 | 34* | 2 | -0.1 | . | . | -20
CC12CC(NC(=O)N1c1cccc(C(=O)N3CCN(c4ccccn4)CC3)c1)c1ccccc1O2 (stereo not drawn) | 1 | -1 | 1.9 | 0.22 | 6 | 3
Nc1ccc(S(=O)(=O)c2ccc(Cl)cc2)cc1 | 11 | -1 | -3.1* | . | . | 12
CCCn1nnc(NC(=O)COc2ccc(C3CCCCC3)cc2)n1 | 9 | 3 | -0.8 | -1.1 | 100* | 2
Cc1ccc(NC2=NC(=S)N(CC#N)C23CCCCC3)cc1 | . | . | -1.8 | . | . | .
Cc1ccc(NC(=O)c2cc([N+](=O)[O-])ccc2NCc2cccnc2)cc1Cl | 31* | 22 | -0.62 | . | . | -8
COCCNC(=O)Cn1cc2c(n1)CCC(C)C2 (stereo not drawn) | -3 | -6 | -0.33 | . | -6 | 6
O=C(O)CSc1nnc(-c2ccccc2)o1 | 3 | 3 | -1.3 | -0.057 | -20 | -10
CCc1ccc(NS(=O)(=O)c2ccc(OC)c(C)c2)cc1 | 36* | -10 | 0.52 | . | . | -3

Source: PubChem
